The species entered for this assay is Rattus norvegicus. The assay is described as follows: In vitro growth hormone (GH) releasing activity in rat primary pituitary cells. The class given is functional. Particulars: Pituitary gland cell, read-out: ED50 (the source's name). In a few lines: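 Rat anterior pituitaries dispersed with 0.2% collagenase and 0.2% hyaluronidase, then cultured 3–4 days at 37 °C, 5% CO₂, in DMEM with 10% horse serum and 2.5% FBS. Cells washed in medium with 25 mM HEPES pH 7.4, then exposed in quadruplicate to serially diluted agents (final 1% DMSO) for 15 min at 37 °C. Medium GH measured by double-antibody RIA; ED₅₀ = dose giving 50% maximal GH release.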

Bounds are passed on as bounds.

Consider `CC(C)(N)C(=O)N[C@@H]1CCc2ccccc2N(Cc2ccc(-c3ccccc3CNC(=O)NCc3ccccc3)cc2)C1=O`, for which the EC50 stood at 390 nM.

As for `CC(C)(N)C(=O)N[C@@H]1CCc2ccccc2N(Cc2ccc(-c3ccccc3CNC(=O)NCCO)cc2)C1=O`, the EC50 was determined as 2 nM.

As to `CCNC(=O)NCc1ccccc1-c1ccc(CN2C(=O)[C@H](NC(=O)C(C)(C)N)CCc3ccccc32)cc1`, the EC50 was 6 nM.

With `CC(C)NC(=O)NCc1ccccc1-c1ccc(CN2C(=O)[C@H](NC(=O)C(C)(C)N)CCc3ccccc32)cc1`, the EC50 came to 270 nM.

`CC(C)(N)C(=O)N[C@@H]1CCc2ccccc2N(Cc2ccc(-c3ccccc3-c3nn[nH]n3)cc2)C1=O`: the EC50 was 30 nM.

On to `CNC(=O)Nc1ccccc1-c1ccc(CN2C(=O)[C@H](NC(=O)CC(C)(C)N)CCc3ccccc32)cc1`, for which the EC50 came to 50 nM.

As to `CC(C)(N)CC(=O)N[C@@H]1CCc2ccccc2N(Cc2ccc(-c3ccccc3CN)cc2)C1=O`, the EC50 is greater than 1000 nM.

Take `CNC(=O)NCCc1ccccc1-c1ccc(CN2C(=O)[C@H](NC(=O)C(C)(C)N)CCc3ccccc32)cc1`: the EC50 stood at 40 nM.

For `CNC(=O)NCc1ccccc1-c1ccc(CN2C(=O)[C@H](NC(=O)CC(C)(C)N)CCc3ccccc32)cc1`, the EC50 stood at 6 nM.

In the case of `CCCNC(=O)NCc1ccccc1-c1ccc(CN2C(=O)[C@H](NC(=O)C(C)(C)N)CCc3ccccc32)cc1`, the EC50 came out at 144 nM.

On to `CC(C)(N)CC(=O)N[C@@H]1CCc2ccccc2N(Cc2ccc(-c3ccccc3-c3nn[nH]n3)cc2)C1=O`, for which the EC50 is 60 nM.

On to `CNC(=O)NCc1ccccc1-c1ccc(CN2C(=O)[C@H](NC(=O)C(C)(C)N)CCc3ccccc32)cc1`, for which the EC50 amounted to 1 nM.

With `CC(C)(N)CC(=O)N[C@@H]1CCc2ccccc2N(Cc2ccc(-c3ccccc3C(N)=O)cc2)C1=O`, the EC50 was 80 nM.

As for `CC(C)(N)C(=O)N[C@@H]1CCc2ccccc2N(Cc2ccc(-c3ccccc3CNC(=O)NC3CC3)cc2)C1=O`, the EC50 was 45 nM.

Regarding `CC(=O)NCc1ccccc1-c1ccc(CN2C(=O)[C@H](NC(=O)CC(C)(C)N)CCc3ccccc32)cc1`, the EC50 was found to be 200 nM.

For `CN(C)C(=O)NCc1ccccc1-c1ccc(CN2C(=O)[C@H](NC(=O)C(C)(C)N)CCc3ccccc32)cc1`, the EC50 is 60 nM.

For the molecule `CC(C)(N)C(=O)N[C@@H]1CCc2ccccc2N(Cc2ccc(-c3ccccc3CNC(N)=O)cc2)C1=O`, the EC50 came out at 21 nM.

Source of the values: ChEMBL document CHEMBL1131572, “A potent, orally bioavailable benzazepinone growth hormone secretagogue” (1998).
